{"source": "paper PMC2606940", "about": "(The Journal of General Physiology, 2009)", "key": {"CLC-0 E166S mutant": {"biological_target": "T1, CLC-0 E166S mutant (Torpedo marmorata, UniProt P21564, C212S/E166S)", "T1 sequence (P21564 1-805 E166S/C212S)": "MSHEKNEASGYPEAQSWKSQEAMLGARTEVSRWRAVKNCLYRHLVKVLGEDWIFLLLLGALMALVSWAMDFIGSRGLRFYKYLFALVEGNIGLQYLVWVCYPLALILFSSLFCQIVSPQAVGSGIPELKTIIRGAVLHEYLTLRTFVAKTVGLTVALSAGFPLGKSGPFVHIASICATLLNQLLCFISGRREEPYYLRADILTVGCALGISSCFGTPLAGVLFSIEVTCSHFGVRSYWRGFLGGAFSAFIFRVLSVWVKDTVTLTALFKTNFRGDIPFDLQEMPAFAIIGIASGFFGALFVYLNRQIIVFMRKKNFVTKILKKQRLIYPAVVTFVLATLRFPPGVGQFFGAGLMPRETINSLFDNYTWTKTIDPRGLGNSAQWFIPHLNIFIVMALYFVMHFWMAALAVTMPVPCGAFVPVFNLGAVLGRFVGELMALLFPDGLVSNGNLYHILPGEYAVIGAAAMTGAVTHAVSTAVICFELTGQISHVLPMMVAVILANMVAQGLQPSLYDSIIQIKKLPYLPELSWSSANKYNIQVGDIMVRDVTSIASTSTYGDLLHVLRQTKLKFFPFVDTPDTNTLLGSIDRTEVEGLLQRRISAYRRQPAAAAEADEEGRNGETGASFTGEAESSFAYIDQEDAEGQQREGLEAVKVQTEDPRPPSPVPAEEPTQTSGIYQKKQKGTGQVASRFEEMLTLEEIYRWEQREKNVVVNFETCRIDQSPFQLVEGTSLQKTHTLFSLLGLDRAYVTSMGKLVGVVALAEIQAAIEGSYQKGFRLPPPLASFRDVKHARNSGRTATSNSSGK", "assay_type": "cell-based", "conditions": "read-out: Apparent affinity (K1/2)", "summary_of_the_method": "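CLC-0 mutants (C212S background) were lipofectamine-transfected into HEK293 cells and recorded 1–3 d later from inside-out patches. Pipette and bath contained 130 mM NaCl, 5 MgCl2, 10 HEPES and 1 EGTA (pH 7.4). Test compound was perfused onto the cytoplasmic side. A +80 mV prepulse preceded steps to steady state. The last-10-ms current was normalized to bracketing blocker-free controls and fitted to a Langmuir function for K1/2.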"}, "CLC-0 E166W mutant": {"biological_target": "T2, CLC-0 E166W mutant (Torpedo marmorata, UniProt P21564, C212S/E166W)", "T2 sequence (P21564 1-805 E166W/C212S)": "T1 sequence (P21564 1-805 E166S/C212S) with S166W", "assay_type": "cell-based", "conditions": "read-out: Apparent affinity (K1/2)", "summary_of_the_method": "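CLC-0 mutants in the C212S background were transfected into HEK293 cells with lipofectamine and recorded 1–3 d later as excised inside-out patches. Both sides held 130 mM NaCl, 5 mM MgCl2, 10 mM HEPES and 1 mM EGTA, pH 7.4. CPA was perfused continuously onto the cytoplasmic face. Steady-state current over the last 10 ms was normalized to bracketing blocker-free controls and fitted to a Langmuir function for K1/2. Values are mean ± SEM of ~4–6 patches.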"}}, "note": "Where a chain is given by its changes, count along the chain named. Like-named read-outs stand apart in the source and are kept apart here.", "data": [{"smiles": "O=C(O)COc1ccc(Cl)cc1", "note": "[CPA, p-chlorophenoxy acetate]", "values": [{"measurement": "IC50", "setting": "CLC-0 E166S mutant; −40 mV", "value": "641 ± 36", "unit": "µM"}, {"measurement": "IC50", "setting": "CLC-0 E166S mutant; −60 mV", "value": "342 ± 15", "unit": "µM"}, {"measurement": "IC50", "setting": "CLC-0 E166S mutant; −80 mV", "value": "179 ± 7", "unit": "µM"}, {"measurement": "IC50", "setting": "CLC-0 E166S mutant; −100 mV", "value": "104 ± 4", "unit": "µM"}, {"measurement": "IC50", "setting": "CLC-0 E166S mutant; −120 mV", "value": "58 ± 3", "unit": "µM"}, {"measurement": "IC50", "setting": "CLC-0 E166S mutant; −140 mV", "value": "35 ± 2", "unit": "µM"}, {"measurement": "IC50", "setting": "CLC-0 E166S mutant; −160 mV", "value": "21 ± 1", "unit": "µM"}, {"measurement": "IC50", "setting": "CLC-0 E166W mutant; −60 mV", "value": "13200 ± 2100", "unit": "µM"}, {"measurement": "IC50", "setting": "CLC-0 E166W mutant; −80 mV", "value": "6660 ± 980", "unit": "µM"}, {"measurement": "IC50", "setting": "CLC-0 E166W mutant; −100 mV", "value": "3490 ± 410", "unit": "µM"}, {"measurement": "IC50", "setting": "CLC-0 E166W mutant; −120 mV", "value": "1860 ± 220", "unit": "µM"}, {"measurement": "IC50", "setting": "CLC-0 E166W mutant; −140 mV", "value": "970 ± 130", "unit": "µM"}, {"measurement": "IC50", "setting": "CLC-0 E166W mutant; −160 mV", "value": "550 ± 70", "unit": "µM"}]}, {"smiles": "CCCCCCCC(=O)O", "note": "[octanoate]", "values": [{"measurement": "IC50", "setting": "CLC-0 E166S mutant; −40 mV", "value": "855 ± 37", "unit": "µM"}, {"measurement": "IC50", "setting": "CLC-0 E166S mutant; −60 mV", "value": "403 ± 22", "unit": "µM"}, {"measurement": "IC50", "setting": "CLC-0 E166S mutant; −80 mV", "value": "198 ± 11", "unit": "µM"}, {"measurement": "IC50", "setting": "CLC-0 E166S mutant; −100 mV", "value": "100 ± 9", "unit": "µM"}, {"measurement": "IC50", "setting": "CLC-0 E166S mutant; −120 mV", "value": "50 ± 3", "unit": "µM"}, {"measurement": "IC50", "setting": "CLC-0 E166S mutant; −140 mV", "value": "26 ± 3", "unit": "µM"}, {"measurement": "IC50", "setting": "CLC-0 E166S mutant; −160 mV", "value": "16 ± 2", "unit": "µM"}, {"measurement": "IC50", "setting": "CLC-0 E166W mutant; −80 mV", "value": "19200 ± 3300", "unit": "µM"}, {"measurement": "IC50", "setting": "CLC-0 E166W mutant; −100 mV", "value": "13000 ± 2000", "unit": "µM"}, {"measurement": "IC50", "setting": "CLC-0 E166W mutant; −120 mV", "value": "8600 ± 1300", "unit": "µM"}, {"measurement": "IC50", "setting": "CLC-0 E166W mutant; −140 mV", "value": "5530 ± 870", "unit": "µM"}, {"measurement": "IC50", "setting": "CLC-0 E166W mutant; −160 mV", "value": "3500 ± 590", "unit": "µM"}]}]}
